Measurements as given in ChEMBL document CHEMBL4004818, “Montagnuphilones A-G, Azaphilones from Montagnulaceae sp. DM0194, a Fungal Endophyte of Submerged Roots of Persicaria amphibia” (J Nat Prod, 2017).
pIC50: −log10 of the molar value.

How the values were obtained:
[1] = Cytotoxicity against LPS-induced mouse RAW264.7 cells assessed as cell survival up to 100 uM by MTT assay relative to control; format: cell-based; conditions: LPS-induced RAW264.7 cells, read-out: Survival
Summary of the method: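 MTT viability assay on LPS-activated RAW264.7 cells, the same cells used for the NO assay; tested at concentrations up to 100 μM; triplicate experiments.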

[2] = system: RAW264.7; experiment: Antiinflammatory activity in mouse RAW264.7 cells assessed as inhibition of LPS-induced nitric oxide production preincubated for 2 hrs followed by LPS stimulation measured after 18 hrs by Griess assay; format: functional, cell-based
Summary of the method: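 LPS-activated RAW264.7 macrophages; nitric oxide production measured and IC50 derived; L-NAME as positive control; triplicate experiments.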

Row | SMILES | viability [1] | pIC50 [2]
1 | Cc1cc(O)cc(O)c1C(=O)O[C@@]1(C)C(=O)C2=C(C=C(/C=C/CO)OC2)C[C@H]1O | 90% | 5.04
2 | Cc1cc(O)cc(O)c1C(=O)O[C@@H]1CC2=C(CO[C@](O)(CCC(=O)O)C2)C(=O)[C@]1(C)O (relative stereo) | 90% | 
3 | Cc1cc(O)cc(O)c1C(=O)O[C@@H]1CC2=C(CO[C@@](O)(CCCO)C2)C(=O)[C@]1(C)O (relative stereo) | 90% | 
4 | Cc1cc(O)cc(O)c1C(=O)O[C@@H]1CC2=C(COC(/C=C/C(=O)O)=C2)C(=O)[C@]1(C)O (relative stereo) | 90% | 
5 | Cc1cc(O)cc(O)c1C(=O)O[C@@H]1CC2=C(CO[C@](O)(CCCO)C2)C(=O)[C@]1(C)O (relative stereo) | 90% | 4.59
6 | Cc1cc(O)cc(O)c1C(=O)O[C@@H]1CC2=C(CO[C@@](O)(CCC(=O)O)C2)C(=O)[C@]1(C)O (relative stereo) | 90% | 
7 | Cc1cc(O)cc(O)c1C(=O)O[C@@H]1CC2=C(COC(CCC(=O)O)=C2)C(=O)[C@]1(C)O (relative stereo) | 90% | 4.40
8 | COC(=O)[C@@H](N)CCCNC(=N)N[N+](=O)[O-] [L-NAME] |  | 4.51
